Measured values published in ChEMBL document CHEMBL3244011, “(Aryloxy)[p-(aryloxy)phenyl]- and (aryloxy)[p-(arylthio)phenyl]acetic acids and esters as hypolipidemic agents” (1979).

System: Rattus norvegicus
Assay: Hypolipidemic activity in COBBS-CD rat assessed as reduction in serum sterol level at 0.01% administered with chow diet after 5 days relative to control
Type: functional
Parameters: scale not given: the % may be the effect or the level left
Outline: (§1)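 Male COBBS-CD rats, four per treated group and eight per control group. The compound was mixed into ground rat chow at 0.1, 0.03 or 0.01% w/w (about 100, 30 and 10 mg/kg). Control chow received only the mixing solvent (methanol-chloroform 1:3 v/v). Food and water were ad libitum for 5 days, then rats were decapitated and blood collected. Serum sterols were measured by an automated method and expressed relative to controls; ± values are SD.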

Compound | Activity [%]
COC(=O)C(Oc1ccc(Cl)c2cccnc12)c1ccc(Oc2ccc(Cl)cc2)cc1 (stereo not drawn) | 4
CCOC(=O)C(Oc1ccc(Cl)cc1)c1ccc(Oc2ccc(Cl)cc2)cc1 (stereo not drawn) | 18
COC(=O)C(Oc1ccccc1)c1ccc(Oc2ccccc2)cc1 (stereo not drawn) | 10
COC(=O)C(Oc1ccc(OCc2ccccc2)cc1)c1ccc(Oc2ccc(Cl)cc2)cc1 (stereo not drawn) | 13
COC(=O)C(Oc1cccc(Cl)c1)c1ccc(Oc2ccc(Cl)cc2)cc1 (stereo not drawn) | -3
COC(=O)C(Oc1ccc2ccc(=O)oc2c1)c1ccc(Oc2ccc(Cl)cc2)cc1 (stereo not drawn) | -5
CCOP(=O)(OCC)C(Oc1ccc(Cl)cc1)(C(=O)OC)c1ccc(Oc2ccc(Cl)cc2)cc1 (stereo not drawn) | 23
COC(=O)C(Oc1cc(Cl)c(Cl)c(Cl)c1)c1ccc(Oc2ccc(Cl)cc2)cc1 (stereo not drawn) | 3
COC(=O)C(Oc1ccc(F)cc1)c1ccc(Oc2ccc(C#N)cc2)cc1 (stereo not drawn) | 13
COC(=O)C(Oc1ccc(C(C)(C)C)cc1)c1ccc(Oc2ccc(Cl)cc2)cc1 (stereo not drawn) | 27
COC(=O)C(Oc1cccc2c1CCC2)c1ccc(Oc2ccc(Cl)cc2)cc1 (stereo not drawn) | 7
COC(=O)C(Oc1ccc(C2CCCCC2)cc1)c1ccc(Oc2cccc(C(F)(F)F)c2)cc1 (stereo not drawn) | 8
COC(=O)C(Oc1cccc2c1CCCC2)c1ccc(Oc2ccc(Cl)cc2)cc1 (stereo not drawn) | 1
COC(=O)C(Oc1ccc(Cl)c2c1CCCC2)c1ccc(Oc2ccc(Cl)cc2)cc1 (stereo not drawn) | -1
COC(=O)C(Oc1cccc(C(F)(F)F)c1)c1ccc(Oc2ccc(C(C)(C)C)cc2)cc1 (stereo not drawn) | -5
COC(=O)C(Oc1ccc(Cl)cc1)c1ccc(Sc2ccccc2)cc1 (stereo not drawn) | 6
COC(=O)C(Oc1ccc(C(C)(C)C)cc1)c1ccc(Oc2ccc(C#N)cc2)cc1 (stereo not drawn) | 16
COC(=O)C(Oc1cccc(C(F)(F)F)c1)c1ccc(Oc2ccc(Cl)cc2)cc1 (stereo not drawn) | -6

System: Rattus norvegicus
Assay: Hypolipidemic activity in COBBS-CD rat assessed as reduction in serum sterol level at 0.1% administered with chow diet after 5 days relative to control
Type: functional
Parameters: scale not given: the % may be the effect or the level left
Outline: as §1

Compound | Activity [%]
COC(=O)C(Oc1ccc(Cl)c2cccnc12)c1ccc(Oc2ccc(Cl)cc2)cc1 (stereo not drawn) | 5
CCOC(=O)C(Oc1ccc(Cl)cc1)c1ccc(Oc2ccc(Cl)cc2)cc1 (stereo not drawn) | 25
COC(=O)C(Oc1ccccc1)c1ccc(Oc2ccccc2)cc1 (stereo not drawn) | 21
COC(=O)C(Oc1ccc(OCc2ccccc2)cc1)c1ccc(Oc2ccc(Cl)cc2)cc1 (stereo not drawn) | 30
COC(=O)C(Oc1cccc(Cl)c1)c1ccc(Oc2ccc(Cl)cc2)cc1 (stereo not drawn) | 19
COC(=O)C(Oc1ccc2ccc(=O)oc2c1)c1ccc(Oc2ccc(Cl)cc2)cc1 (stereo not drawn) | -4
CCOP(=O)(OCC)C(Oc1ccc(Cl)cc1)(C(=O)OC)c1ccc(Oc2ccc(Cl)cc2)cc1 (stereo not drawn) | 43
COC(=O)C(Oc1cc(Cl)c(Cl)c(Cl)c1)c1ccc(Oc2ccc(Cl)cc2)cc1 (stereo not drawn) | 30
COC(=O)C(Oc1ccc(F)cc1)c1ccc(Oc2ccc(C#N)cc2)cc1 (stereo not drawn) | 33
COC(=O)C(Oc1ccc(C(C)(C)C)cc1)c1ccc(Oc2ccc(Cl)cc2)cc1 (stereo not drawn) | 20
COC(=O)C(Oc1cccc2c1CCC2)c1ccc(Oc2ccc(Cl)cc2)cc1 (stereo not drawn) | 19
COC(=O)C(Oc1ccc(C2CCCCC2)cc1)c1ccc(Oc2cccc(C(F)(F)F)c2)cc1 (stereo not drawn) | 20
COC(=O)C(Oc1cccc2c1CCCC2)c1ccc(Oc2ccc(Cl)cc2)cc1 (stereo not drawn) | 23
COC(=O)C(Oc1ccc(Cl)c2c1CCCC2)c1ccc(Oc2ccc(Cl)cc2)cc1 (stereo not drawn) | 25
COC(=O)C(Oc1cccc(C(F)(F)F)c1)c1ccc(Oc2ccc(C(C)(C)C)cc2)cc1 (stereo not drawn) | 13
COC(=O)C(Oc1ccc(Cl)cc1)c1ccc(Sc2ccccc2)cc1 (stereo not drawn) | 6
COC(=O)C(Oc1ccc(C(C)(C)C)cc1)c1ccc(Oc2ccc(C#N)cc2)cc1 (stereo not drawn) | 13
COC(=O)C(Oc1cccc(C(F)(F)F)c1)c1ccc(Oc2ccc(Cl)cc2)cc1 (stereo not drawn) | 28

System: Rattus norvegicus
Assay: Hypolipidemic activity in COBBS-CD rat assessed as reduction in serum triglyceride level at 0.01% administered with chow diet after 5 days relative to control
Type: functional
Parameters: scale not given: the % may be the effect or the level left
Outline: (§2)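 The compound was given in ground chow at 0.1, 0.03 or 0.01% w/w (about 100, 30 and 10 mg/kg) to male COBBS-CD rats (n=4; solvent-chow controls n=8) for 5 days ad libitum. Rats were killed by decapitation and blood collected. Serum triglycerides were assayed by an automated method and compared with controls; ± values are SD.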

Compound | Activity [%]
COC(=O)C(Oc1ccc(Cl)c2cccnc12)c1ccc(Oc2ccc(Cl)cc2)cc1 (stereo not drawn) | -3
CCOC(=O)C(Oc1ccc(Cl)cc1)c1ccc(Oc2ccc(Cl)cc2)cc1 (stereo not drawn) | 40
COC(=O)C(Oc1ccccc1)c1ccc(Oc2ccccc2)cc1 (stereo not drawn) | 46
COC(=O)C(Oc1ccc(OCc2ccccc2)cc1)c1ccc(Oc2ccc(Cl)cc2)cc1 (stereo not drawn) | 29
COC(=O)C(Oc1cccc(Cl)c1)c1ccc(Oc2ccc(Cl)cc2)cc1 (stereo not drawn) | 13
COC(=O)C(Oc1ccc2ccc(=O)oc2c1)c1ccc(Oc2ccc(Cl)cc2)cc1 (stereo not drawn) | 4
CCOP(=O)(OCC)C(Oc1ccc(Cl)cc1)(C(=O)OC)c1ccc(Oc2ccc(Cl)cc2)cc1 (stereo not drawn) | 18
COC(=O)C(Oc1cc(Cl)c(Cl)c(Cl)c1)c1ccc(Oc2ccc(Cl)cc2)cc1 (stereo not drawn) | 15
COC(=O)C(Oc1ccc(F)cc1)c1ccc(Oc2ccc(C#N)cc2)cc1 (stereo not drawn) | 38
COC(=O)C(Oc1ccc(C(C)(C)C)cc1)c1ccc(Oc2ccc(Cl)cc2)cc1 (stereo not drawn) | 41
COC(=O)C(Oc1cccc2c1CCC2)c1ccc(Oc2ccc(Cl)cc2)cc1 (stereo not drawn) | -39
COC(=O)C(Oc1ccc(C2CCCCC2)cc1)c1ccc(Oc2cccc(C(F)(F)F)c2)cc1 (stereo not drawn) | 40
COC(=O)C(Oc1cccc2c1CCCC2)c1ccc(Oc2ccc(Cl)cc2)cc1 (stereo not drawn) | -34
COC(=O)C(Oc1ccc(Cl)c2c1CCCC2)c1ccc(Oc2ccc(Cl)cc2)cc1 (stereo not drawn) | 24
COC(=O)C(Oc1cccc(C(F)(F)F)c1)c1ccc(Oc2ccc(C(C)(C)C)cc2)cc1 (stereo not drawn) | -12
COC(=O)C(Oc1ccc(Cl)cc1)c1ccc(Sc2ccccc2)cc1 (stereo not drawn) | 41
COC(=O)C(Oc1ccc(C(C)(C)C)cc1)c1ccc(Oc2ccc(C#N)cc2)cc1 (stereo not drawn) | 69
COC(=O)C(Oc1cccc(C(F)(F)F)c1)c1ccc(Oc2ccc(Cl)cc2)cc1 (stereo not drawn) | 18

System: Rattus norvegicus
Assay: Hypolipidemic activity in COBBS-CD rat assessed as reduction in serum triglyceride level at 0.1% administered with chow diet after 5 days relative to control
Type: functional
Parameters: scale not given: the % may be the effect or the level left
Outline: as §2

Compound | Activity [%]
COC(=O)C(Oc1ccc(Cl)c2cccnc12)c1ccc(Oc2ccc(Cl)cc2)cc1 (stereo not drawn) | 5
CCOC(=O)C(Oc1ccc(Cl)cc1)c1ccc(Oc2ccc(Cl)cc2)cc1 (stereo not drawn) | 60
COC(=O)C(Oc1ccccc1)c1ccc(Oc2ccccc2)cc1 (stereo not drawn) | 58
COC(=O)C(Oc1ccc(OCc2ccccc2)cc1)c1ccc(Oc2ccc(Cl)cc2)cc1 (stereo not drawn) | 57
COC(=O)C(Oc1cccc(Cl)c1)c1ccc(Oc2ccc(Cl)cc2)cc1 (stereo not drawn) | 50
COC(=O)C(Oc1ccc2ccc(=O)oc2c1)c1ccc(Oc2ccc(Cl)cc2)cc1 (stereo not drawn) | -16
CCOP(=O)(OCC)C(Oc1ccc(Cl)cc1)(C(=O)OC)c1ccc(Oc2ccc(Cl)cc2)cc1 (stereo not drawn) | 60
COC(=O)C(Oc1cc(Cl)c(Cl)c(Cl)c1)c1ccc(Oc2ccc(Cl)cc2)cc1 (stereo not drawn) | 55
COC(=O)C(Oc1ccc(F)cc1)c1ccc(Oc2ccc(C#N)cc2)cc1 (stereo not drawn) | 60
COC(=O)C(Oc1ccc(C(C)(C)C)cc1)c1ccc(Oc2ccc(Cl)cc2)cc1 (stereo not drawn) | 57
COC(=O)C(Oc1cccc2c1CCC2)c1ccc(Oc2ccc(Cl)cc2)cc1 (stereo not drawn) | 17
COC(=O)C(Oc1ccc(C2CCCCC2)cc1)c1ccc(Oc2cccc(C(F)(F)F)c2)cc1 (stereo not drawn) | 59
COC(=O)C(Oc1cccc2c1CCCC2)c1ccc(Oc2ccc(Cl)cc2)cc1 (stereo not drawn) | 41
COC(=O)C(Oc1ccc(Cl)c2c1CCCC2)c1ccc(Oc2ccc(Cl)cc2)cc1 (stereo not drawn) | 54
COC(=O)C(Oc1cccc(C(F)(F)F)c1)c1ccc(Oc2ccc(C(C)(C)C)cc2)cc1 (stereo not drawn) | 19
COC(=O)C(Oc1ccc(Cl)cc1)c1ccc(Sc2ccccc2)cc1 (stereo not drawn) | 30
COC(=O)C(Oc1ccc(C(C)(C)C)cc1)c1ccc(Oc2ccc(C#N)cc2)cc1 (stereo not drawn) | 59
COC(=O)C(Oc1cccc(C(F)(F)F)c1)c1ccc(Oc2ccc(Cl)cc2)cc1 (stereo not drawn) | 61

System: Rattus norvegicus
Assay: Hypolipidemic activity in COBBS-CD rat assessed as reduction in serum triglyceride level at 0.03% administered with chow diet after 5 days relative to control
Type: functional
Parameters: scale not given: the % may be the effect or the level left
Outline: as §2

Compound | Activity [%]
COC(=O)C(Oc1ccc(Cl)c2cccnc12)c1ccc(Oc2ccc(Cl)cc2)cc1 (stereo not drawn) | 4
CCOC(=O)C(Oc1ccc(Cl)cc1)c1ccc(Oc2ccc(Cl)cc2)cc1 (stereo not drawn) | 51
COC(=O)C(Oc1ccccc1)c1ccc(Oc2ccccc2)cc1 (stereo not drawn) | 49
COC(=O)C(Oc1ccc(OCc2ccccc2)cc1)c1ccc(Oc2ccc(Cl)cc2)cc1 (stereo not drawn) | 37
COC(=O)C(Oc1cccc(Cl)c1)c1ccc(Oc2ccc(Cl)cc2)cc1 (stereo not drawn) | 22
COC(=O)C(Oc1ccc2ccc(=O)oc2c1)c1ccc(Oc2ccc(Cl)cc2)cc1 (stereo not drawn) | -23
CCOP(=O)(OCC)C(Oc1ccc(Cl)cc1)(C(=O)OC)c1ccc(Oc2ccc(Cl)cc2)cc1 (stereo not drawn) | 44
COC(=O)C(Oc1cc(Cl)c(Cl)c(Cl)c1)c1ccc(Oc2ccc(Cl)cc2)cc1 (stereo not drawn) | 46
COC(=O)C(Oc1ccc(F)cc1)c1ccc(Oc2ccc(C#N)cc2)cc1 (stereo not drawn) | 31
COC(=O)C(Oc1ccc(C(C)(C)C)cc1)c1ccc(Oc2ccc(Cl)cc2)cc1 (stereo not drawn) | 53
COC(=O)C(Oc1cccc2c1CCC2)c1ccc(Oc2ccc(Cl)cc2)cc1 (stereo not drawn) | -8
COC(=O)C(Oc1ccc(C2CCCCC2)cc1)c1ccc(Oc2cccc(C(F)(F)F)c2)cc1 (stereo not drawn) | 34
COC(=O)C(Oc1cccc2c1CCCC2)c1ccc(Oc2ccc(Cl)cc2)cc1 (stereo not drawn) | -1
COC(=O)C(Oc1ccc(Cl)c2c1CCCC2)c1ccc(Oc2ccc(Cl)cc2)cc1 (stereo not drawn) | 28
COC(=O)C(Oc1cccc(C(F)(F)F)c1)c1ccc(Oc2ccc(C(C)(C)C)cc2)cc1 (stereo not drawn) | -18
COC(=O)C(Oc1ccc(Cl)cc1)c1ccc(Sc2ccccc2)cc1 (stereo not drawn) | 47
COC(=O)C(Oc1ccc(C(C)(C)C)cc1)c1ccc(Oc2ccc(C#N)cc2)cc1 (stereo not drawn) | 63
COC(=O)C(Oc1cccc(C(F)(F)F)c1)c1ccc(Oc2ccc(Cl)cc2)cc1 (stereo not drawn) | 47

System: Rattus norvegicus
Assay: Hypolipidemic activity in COBBS-CD rat assessed as reduction in serum sterol level at 0.03% administered with chow diet after 5 days relative to control
Type: functional
Parameters: scale not given: the % may be the effect or the level left
Outline: as §1

Compound | Activity [%]
COC(=O)C(Oc1ccc(Cl)c2cccnc12)c1ccc(Oc2ccc(Cl)cc2)cc1 (stereo not drawn) | 4
CCOC(=O)C(Oc1ccc(Cl)cc1)c1ccc(Oc2ccc(Cl)cc2)cc1 (stereo not drawn) | 25
COC(=O)C(Oc1ccccc1)c1ccc(Oc2ccccc2)cc1 (stereo not drawn) | 19
COC(=O)C(Oc1ccc(OCc2ccccc2)cc1)c1ccc(Oc2ccc(Cl)cc2)cc1 (stereo not drawn) | 26
COC(=O)C(Oc1cccc(Cl)c1)c1ccc(Oc2ccc(Cl)cc2)cc1 (stereo not drawn) | 11
COC(=O)C(Oc1ccc2ccc(=O)oc2c1)c1ccc(Oc2ccc(Cl)cc2)cc1 (stereo not drawn) | 7
CCOP(=O)(OCC)C(Oc1ccc(Cl)cc1)(C(=O)OC)c1ccc(Oc2ccc(Cl)cc2)cc1 (stereo not drawn) | 27
COC(=O)C(Oc1cc(Cl)c(Cl)c(Cl)c1)c1ccc(Oc2ccc(Cl)cc2)cc1 (stereo not drawn) | -2
COC(=O)C(Oc1ccc(F)cc1)c1ccc(Oc2ccc(C#N)cc2)cc1 (stereo not drawn) | 19
COC(=O)C(Oc1ccc(C(C)(C)C)cc1)c1ccc(Oc2ccc(Cl)cc2)cc1 (stereo not drawn) | 20
COC(=O)C(Oc1cccc2c1CCC2)c1ccc(Oc2ccc(Cl)cc2)cc1 (stereo not drawn) | 10
COC(=O)C(Oc1ccc(C2CCCCC2)cc1)c1ccc(Oc2cccc(C(F)(F)F)c2)cc1 (stereo not drawn) | 18
COC(=O)C(Oc1cccc2c1CCCC2)c1ccc(Oc2ccc(Cl)cc2)cc1 (stereo not drawn) | 14
COC(=O)C(Oc1ccc(Cl)c2c1CCCC2)c1ccc(Oc2ccc(Cl)cc2)cc1 (stereo not drawn) | 30
COC(=O)C(Oc1cccc(C(F)(F)F)c1)c1ccc(Oc2ccc(C(C)(C)C)cc2)cc1 (stereo not drawn) | -4
COC(=O)C(Oc1ccc(Cl)cc1)c1ccc(Sc2ccccc2)cc1 (stereo not drawn) | 6
COC(=O)C(Oc1ccc(C(C)(C)C)cc1)c1ccc(Oc2ccc(C#N)cc2)cc1 (stereo not drawn) | 13
COC(=O)C(Oc1cccc(C(F)(F)F)c1)c1ccc(Oc2ccc(Cl)cc2)cc1 (stereo not drawn) | 16
